Experiments:
[1] = system: Human immunodeficiency virus 1; test: Binding affinity to covalently-crosslinked hexameric HIV1 capsid protein A14C/E45C/W184A/M185A mutant expressed in Escherichia coli BL21(DE3)RIL assessed as change in melting temperature at 20 uM incubated for 30 mins by thermal shift dye based fluorescence analysis
Method in brief: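 Thermal shift: 15 μM CA121 in 50 mM sodium phosphate pH 8.0 with Sypro Orange and compound at 20 μM final or DMSO control. Heated 25 to 95 °C at 0.2 °C/10 s; fluorescence Ex 475–500, Em 520–590 nm. ΔTm = Tm(compound) − T0(DMSO) for CA hexamer melting.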

TZM = test: Cytotoxicity against human TZM-GFP cells incubated for 72 hrs by XTT assay; type: cell-based; details: tzm, 72 h
Method in brief: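 TZM-GFP cells seeded at 1 × 10^4 per well and exposed continuously to increasing compound concentrations for 72 h. Viable cell number read by XTT proliferation kit. CC50 fitted as log(inhibitor) vs normalized response, variable slope, per independent assay and averaged. Run in duplicate, at least two independent experiments, reported as mean ± standard deviation.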

[2] = system: Human immunodeficiency virus 1; test: Antiviral activity against HIV1 NL4-3 infected in human TZM-GFP cells assessed as number of GFP positive cells incubated for 48 hrs by imaging reader; type: functional, organism-based; details: Human immunodeficiency virus 1, NL4-3, TZM
Method in brief: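 TZM-GFP cells seeded 1 × 10^4/well and given increasing compound concentrations 24 h later; infected with HIV-1 NL4-3 (MOI = 1) after a further 24 h. Read-out after 48 h: GFP-positive cell counts (LTR-driven) versus DMSO controls. EC50 fitted as log(inhibitor) vs normalized response, variable slope, per experiment and averaged; mean ± SD, duplicates, at least two independent experiments.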

[3] = Stability of the compound in human plasma assessed as half life incubated for 3 hrs by LC-MS/MS analysis; type: ADME, cell-free
[4] = Metabolic stability at phase 1 in mouse liver microsomes assessed as half life at 1 uM by LC-MS/MS analysis; type: ADME, Microsome; details: for half-life at 1 µM: liver microsomes
[5] = Metabolic stability at phase 1 in human liver microsomes assessed as half life at 1 uM by LC-MS/MS analysis; type: ADME, Microsome
[6] = Stability of the compound in mouse plasma assessed as half life incubated for 3 hrs by LC-MS/MS analysis; type: ADME, cell-free

Row | SMILES | ΔTm [1] | CC50 (TZM) | EC50 [2] | t1/2 [3] | half-life at 1 µM [4] | t1/2 [5] | t1/2 [6] | t1/2 ([4]; microsomes, 1 µM)
1 | CCn1cc(CC(=O)N[C@@H](Cc2ccccc2)C(=O)N(C)c2cccc(Cl)c2)c2ccccc21 | 5.8 °C | 20 µM | 2 µM |  |  |  |  | 
2 | CC(C)n1cc(CC(=O)N[C@@H](Cc2ccccc2)C(=O)N(C)c2ccc(F)cc2)c2ccccc21 | 6.5 °C | 18 µM | 0.37 µM | > 6 h | 30 s | 54 s | > 6 h | 
3 | O=C(Cc1c[nH]c2ccccc12)N[C@@H](Cc1ccccc1)C(=O)NCc1cccc2[nH]ccc12 | 0.5 °C | < 100 µM | > 20 µM |  |  |  |  | 
4 | CC(C)n1cc(CC(=O)N[C@@H](Cc2ccccc2)C(=O)N(C)c2cccc(F)c2)c2ccccc21 | 5.8 °C | 12 µM | 0.32 µM |  |  |  |  | 
5 | CCN(C(=O)[C@H](Cc1ccccc1)NC(=O)Cc1cn(C(C)C)c2ccccc12)c1ccccc1 | 5.7 °C | 15 µM | 0.87 µM |  |  |  |  | 
6 | Cc1[nH]c2ccccc2c1CC(=O)N[C@@H](Cc1ccccc1)C(=O)Nc1ccccc1 | 0.7 °C | 40 µM | > 20 µM |  |  |  |  | 
7 | Cc1[nH]c2ccccc2c1CC(=O)N[C@@H](Cc1ccccc1)C(=O)N(C)c1cccnn1 | 3.2 °C | > 100 µM | 3.7 µM |  |  |  |  | 
8 | Cc1cc(NC(=O)[C@H](Cc2ccccc2)NC(=O)Cc2c(C)[nH]c3ccccc23)n[nH]1 | 0 °C | > 100 µM | > 20 µM |  |  |  |  | 
9 | CC(C)n1cc(CC(=O)N[C@@H](Cc2ccccc2)C(=O)N(C)c2ccc(Cl)cc2)c2ccccc21 | 7.1 °C | 10 µM | 0.32 µM |  |  |  |  | 
10 | Cc1c(CC(=O)N[C@@H](Cc2ccccc2)C(=O)N(C)c2ccccc2)c2ccccc2n1C(C)C | 7.8 °C | 16 µM | 0.28 µM | > 6 h | 30 s | 36 s | > 6 h | 
11 | O=C(Cc1c[nH]c2ccccc12)N[C@@H](Cc1ccccc1)C(=O)Nc1ccc2ncsc2c1 | 0 °C | 68 µM | > 20 µM |  |  |  |  | 
12 | Cc1cc(NC(=O)[C@H](Cc2ccccc2)NC(=O)Cc2c[nH]c3ccccc23)n[nH]1 | 0 °C | > 100 µM | > 20 µM |  |  |  |  | 
13 | O=C(Cc1c[nH]c2ccccc12)N[C@@H](Cc1ccccc1)C(=O)NC(c1ccccc1)c1ccccc1 | -1.6 °C | > 100 µM | > 20 µM |  |  |  |  | 
14 | Cc1[nH]c2ccccc2c1CC(=O)N[C@@H](Cc1ccccc1)C(=O)N(C)c1ccccc1 | 7.4 °C |  | 0.61 µM | > 6 h | 36 s |  |  | 
15 | CN(C(=O)[C@H](NC(=O)Cc1c[nH]c2ccccc12)c1ccccc1)c1ccccc1 | 1.5 °C | > 50 µM | > 20 µM |  |  |  |  | 
16 | Cc1[nH]c2ccccc2c1CC(=O)N[C@@H](Cc1ccccc1)C(=O)N(C)c1cccc(F)c1 | 6.2 °C | > 50 µM | 0.69 µM |  |  |  |  | 
17 | O=C(Cc1c[nH]c2ccccc12)N[C@@H](Cc1ccccc1)C(=O)Nc1ccccc1 | 0 °C | 96 µM | > 20 µM |  |  |  |  | 
18 | CCn1cc(CC(=O)N[C@@H](Cc2ccccc2)C(=O)N(C)c2ccc(C)cc2)c2ccccc21 | 8.6 °C | 14 µM | 0.34 µM |  |  |  |  | 
19 | Cc1ccc(N(C)C(=O)[C@H](Cc2ccccc2)NC(=O)Cc2c(C)n(C(C)C)c3ccccc23)cc1 | 8.4 °C | 10 µM | 0.63 µM |  |  |  |  | 
20 | Cc1c(CC(=O)N[C@@H](Cc2ccccc2)C(=O)N(C)c2cccc(F)c2)c2ccccc2n1C(C)C | 7 °C | 17 µM | 0.29 µM |  |  |  |  | 
21 | Cc1[nH]c2ccccc2c1CC(=O)N[C@@H](Cc1ccccc1)C(=O)Nc1ccc2ncsc2c1 | 1.4 °C | 49 µM | 10 µM |  |  |  |  | 
22 | Cc1[nH]c2ccccc2c1CC(=O)N[C@@H](Cc1ccccc1)C(=O)NCc1cccc2[nH]ccc12 | 0 °C | 36 µM | > 20 µM |  |  |  |  | 
23 | CCn1c(C)c(CC(=O)N[C@@H](Cc2ccccc2)C(=O)N(C)c2cccc(F)c2)c2ccccc21 | 10.8 °C | 20 µM | 0.33 µM |  |  |  |  | 
24 | O=C(Cc1c[nH]c2ccccc12)N[C@@H](Cc1ccccc1)C(=O)Nc1cccnn1 | 0.8 °C | > 100 µM | > 20 µM |  |  |  |  | 
25 | Cc1[nH]c2ccccc2c1CC(=O)N[C@@H](Cc1ccccc1)C(=O)N(C)c1cccnc1 | 0 °C | > 100 µM | > 20 µM |  |  |  |  | 
26 | CCn1c(C)c(CC(=O)N[C@@H](Cc2ccccc2)C(=O)N(C)c2ccc(C)cc2)c2ccccc21 | 11 °C | 18 µM | 0.23 µM |  |  |  |  | 

Row | SMILES | ΔTm [1] | CC50 (TZM) | EC50 [2] | t1/2 [3] | half-life at 1 µM [4] | t1/2 [5] | t1/2 [6] | t1/2 ([4]; microsomes, 1 µM)
27 | Cc1c(CC(=O)N[C@@H](Cc2ccccc2)C(=O)N(C)c2ccc(Cl)cc2)c2ccccc2n1C(C)C | 8.5 °C | 14 µM | 0.15 µM |  |  |  |  | 
28 | CCn1cc(CC(=O)N[C@@H](Cc2ccccc2)C(=O)N(C)c2ccc(Cl)cc2)c2ccccc21 | 8.6 °C | 16 µM | 0.25 µM |  |  |  |  | 
29 | CCn1c(C)c(CC(=O)N[C@@H](Cc2ccccc2)C(=O)N(C)c2ccc(Cl)cc2)c2ccccc21 | 11.9 °C | 27 µM | 0.24 µM |  |  |  |  | 
30 | Cc1[nH]c2ccccc2c1CC(=O)N[C@@H](Cc1ccccc1)C(=O)NC12CC3CC(CC(C3)C1)C2 | -0.8 °C | > 100 µM | > 20 µM |  |  |  |  | 
31 | CN(C(=O)[C@H](Cc1ccccc1)NC(=O)Cc1c[nH]c2ccccc12)c1ccc(Cl)nc1 | 4.9 °C |  | 0.26 µM | > 6 h |  | 126 s | > 6 h | 42 s
32 | Cc1c(CC(=O)N[C@@H](Cc2ccccc2)C(=O)N(C)c2cccc(Cl)c2)c2ccccc2n1C(C)C | 5.5 °C | 14 µM | 0.36 µM |  |  |  |  | 
33 | O=C(Cc1c[nH]c2ccccc12)N[C@@H](Cc1ccccc1)C(=O)O | -0.6 °C | > 50 µM | > 20 µM |  |  |  |  | 
34 | Cc1cc(N(C)C(=O)[C@H](Cc2ccccc2)NC(=O)Cc2c(C)[nH]c3ccccc23)n[nH]1 | 0 °C | < 100 µM | > 20 µM |  |  |  |  | 
35 | CCN(C(=O)[C@H](Cc1ccccc1)NC(=O)Cc1c(C)n(CC)c2ccccc12)c1ccccc1 | 10 °C | 20 µM | 0.56 µM |  |  |  |  | 
36 | Cc1[nH]c2ccccc2c1CC(=O)N[C@@H](Cc1ccccc1)C(=O)Nc1ccc(C#N)cc1 | -0.6 °C | > 100 µM | > 20 µM |  |  |  |  | 
37 | CN(C(=O)[C@H](Cc1ccccc1)NC(=O)Cc1c[nH]c2ccccc12)c1cccnc1 | -0.8 °C | > 100 µM | > 20 µM |  |  |  |  | 
38 | CN(C(=O)[C@H](Cc1ccccc1)NC(=O)Cc1c[nH]c2ccccc12)c1cccc(Br)c1 | 3.5 °C | < 50 µM | 2 µM |  |  |  |  | 
39 | CCn1c(C)c(CC(=O)N[C@@H](Cc2ccccc2)C(=O)N(C)c2cccc(Cl)c2)c2ccccc21 | 9.2 °C | 16 µM | 0.49 µM |  |  |  |  | 
40 | Cc1[nH]c2ccccc2c1CC(=O)N[C@@H](Cc1ccccc1)C(=O)Nc1cccnn1 | 0 °C | > 100 µM | > 20 µM |  |  |  |  | 
41 | Cc1[nH]c2ccccc2c1CC(=O)N[C@@H](Cc1ccccc1)C(=O)N(C)c1cccc(C(F)(F)F)c1 | 5.4 °C | 18 µM | 0.58 µM |  |  |  |  | 
42 | O=C(Cc1c[nH]c2ccccc12)N[C@@H](Cc1ccccc1)C(=O)Nc1nc2ccccc2[nH]1 | -0.6 °C | 44 µM | > 20 µM |  |  |  |  | 
43 | O=C(Cc1c[nH]c2ccccc12)N[C@@H](Cc1ccccc1)C(=O)Nc1cccc(-c2nnn[nH]2)c1 | -0.7 °C | > 100 µM | > 20 µM |  |  |  |  | 
44 | Cc1[nH]c2ccccc2c1CC(=O)N[C@@H](Cc1ccccc1)C(=O)Nc1nc2ccccc2[nH]1 | -0.6 °C | 15 µM | 11 µM |  |  |  |  | 
45 | Cc1[nH]c2ccccc2c1CC(=O)N[C@@H](Cc1ccccc1)C(=O)NC(c1ccccc1)c1ccccc1 | 0 °C | > 100 µM | > 20 µM |  |  |  |  | 
46 | CCN(C(=O)[C@H](Cc1ccccc1)NC(=O)Cc1c[nH]c2ccccc12)c1ccccc1 | 6.4 °C | 70 µM | 0.44 µM |  |  |  |  | 
47 | Cc1[nH]c2ccccc2c1CC(=O)N[C@@H](Cc1ccccc1)C(=O)Nc1ccc(Cl)cc1 | 0 °C | > 100 µM | > 20 µM |  |  |  |  | 
48 | CC(C)n1cc(CC(=O)N[C@@H](Cc2ccccc2)C(=O)N(C)c2cccc(Cl)c2)c2ccccc21 | 4.5 °C | 13 µM | 1.3 µM |  |  |  |  | 
49 | CN(C(=O)[C@H](Cc1ccccc1)NC(=O)Cc1c[nH]c2ccccc12)c1ccc(Cl)cc1 | 4.6 °C | < 50 µM | 0.45 µM |  |  |  |  | 
50 | Cc1[nH]c2ccccc2c1CC(=O)N[C@@H](Cc1ccccc1)C(=O)Nc1cccc(C#N)c1 | -0.5 °C | > 100 µM | > 20 µM |  |  |  |  | 
51 | CCn1cc(CC(=O)N[C@@H](Cc2ccccc2)C(=O)N(C)c2cccc(F)c2)c2ccccc21 | 5.9 °C | 31 µM | 0.84 µM |  |  |  |  | 

Source: ChEMBL document CHEMBL4765334, “Chemical profiling of HIV-1 capsid-targeting antiviral PF74” (Eur J Med Chem, 2020)
